# Laboratory results reported in ChEMBL document CHEMBL3102708, “Chartarlactams A-P, phenylspirodrimanes from the sponge-associated fungus Stachybotrys chartarum with antihyperlipidemic activities” (J Nat Prod, 2014).
# Activity calls are given as the source filed them. No cut-off for these calls is given here.
# What was measured:
# [1] = test system: HepG2; test: Cytotoxicity against human HepG2 cells up to 100 uM; assay type: cell-based
# [2] = test system: HepG2; test: Antihyperlipidemic activity in human HepG2 cells assessed as reduction of oleic acid-induced lipid accumulation at 10 uM […] measured after 6 hrs by Oil Red O staining; assay type: functional, cell-based
# Method in brief: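 HepG2 cells were grown in DMEM with 10% FBS and penicillin/streptomycin (100 μg/mL). At 70–80% confluence they received 100 μM oleic acid for 12 h, then 10 μM compound in DMEM/100 μM oleic acid for 6 h more. Lovastatin was the positive control and DMEM/oleic acid the blank. Neutral lipid was stained with Oil Red O and read at 358 nm, n = 8, repeated in triplicate, mean ± SEM.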
# [3] = test system: HepG2; test: Antihyperlipidemic activity in human HepG2 cells assessed as reduction of oleic acid-induced intracellular total cholesterol accumulation at 10 uM […] measured after 6 hrs; assay type: functional, cell-based
# Method in brief: (§1)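 HepG2 cells were kept in DMEM with 10% FBS and penicillin/streptomycin (100 μg/mL). At 70–80% confluence they were loaded with 100 μM oleic acid in DMEM for 12 h, then exposed to 10 μM compound in DMEM/100 μM oleic acid for a further 6 h. Lovastatin was the positive control and DMEM/oleic acid the blank. Intracellular TC and TG were measured with kits, n = 3, repeated in triplicate, mean ± SEM.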
# [4] = test system: HepG2; test: Antihyperlipidemic activity in human HepG2 cells assessed as reduction of oleic acid-induced intracellular triglyceride accumulation at 10 uM […] measured after 6 hrs; assay type: functional, cell-based; method in brief: as §1
SMILES,Activity [1],Activity [2],Activity [3],Activity [4]
C[C@@H]1CC[C@H]2C(C)(C)[C@H](O)CC[C@]2(C)[C@@]12Cc1c(O)cc3c(c1O2)/C(=C1\NC(=O)c2cc(O)c4c(c21)O[C@@]1(C4)[C@@H](C)CC[C@@H]2C(C)(C)[C@@H](O)CC[C@]21C)NC3=O,Non-toxic,Active,Active,
C[C@@H]1CC[C@H]2C(C)(C)[C@H](O)CC[C@]2(C)[C@@]12Cc1c(O[C@H]3O[C@H](CO)[C@@H](O)[C@H](O)[C@H]3O)cc3c(c1O2)CNC3=O,Non-toxic,Active,Active,
C[C@@H]1CC[C@H]2C(C)(C)[C@H](O)CC[C@]2(C)[C@@]12Cc1c(O)cc3c(c1O2)CN(C(Cc1ccccc1)C(=O)O)C3=O (some centres not stated),Non-toxic,Active,Active,Active
C[C@H]1CC[C@H]2C(C)(C)[C@H](O)[C@H](O)C[C@]2(C)[C@@]12Cc1c(O)cc3c(c1O2)C(=O)NC3,Non-toxic,,,
C[C@@H]1CC[C@H]2C(C)(C)[C@H](O)CC[C@]2(C)[C@@]12Cc1c(O)cc3c(c1O2)CNC3=O,Non-toxic,,,
C[C@@H]1CC[C@H]2C(C)(C)[C@H](O)[C@@H](O)C[C@]2(C)[C@@]12Cc1c(O)cc3c(c1O2)CNC3=O,Non-toxic,,,
C[C@@H]1CC[C@H]2C(C)(C)[C@H](O)CC[C@]2(C)[C@@]12Cc1c(O)cc3c(c1O2)C(=O)NC3,Non-toxic,Active,Active,Active
CC(=O)O[C@@H]1CC[C@@]2(C)[C@@H](CC[C@@H](C)[C@]23Cc2c(O)cc4c(c2O3)CNC4=O)C1(C)C,Non-toxic,,,
C[C@@H]1CC[C@H]2C(C)(C)[C@@H](O)[C@H](O)C[C@]2(C)[C@@]12Cc1c(O)cc3c(c1O2)CNC3=O,Non-toxic,,,
CC(=O)O[C@@H]1[C@H](O)C[C@@]2(C)[C@@H](CC[C@@H](C)[C@]23Cc2c(O)cc4c(c2O3)CNC4=O)C1(C)C,Non-toxic,Active,,Active
C[C@@H]1CC[C@H]2C(C)(C)[C@H](O)CC[C@]2(C)[C@@]12Cc1c(O)cc3c(c1O2)C(=O)NC3=O,Non-toxic,,,
C[C@@H]1CC[C@H]2C(C)(C)C(=O)CC[C@]2(C)[C@@]12Cc1c(O)cc3c(c1O2)CNC3=O,Non-toxic,Active,Active,Active
C[C@@H]1CC[C@H]2C(C)(C)[C@H](O)CC[C@]2(C)[C@@]12Cc1c(O)cc3c(c1O2)CN(CCO)C3=O,Non-toxic,,,
C[C@H]1CC[C@H]2C(C)(C)[C@H](O)CC[C@]2(C)[C@@]12Cc1c(O)cc3c(c1O2)C(=O)NC3,Non-toxic,Active,,Active
C[C@@H]1CC[C@H]2C(C)(C)[C@H](O)[C@H](O)C[C@]2(C)[C@@]12Cc1c(O)cc3c(c1O2)CNC3=O,Non-toxic,,,
C[C@@H]1CC[C@H]2C(C)(C)[C@H](O)CC[C@]2(C)[C@@]12Cc1c(O)cc3c(c1O2)CN(CCCCC(=O)O)C3=O,Non-toxic,,,
C[C@@H]1CC[C@H]2[C@](C)(CO)[C@H](O)CC[C@]2(C)[C@@]12Cc1c(O)cc3c(c1O2)CNC3=O,Non-toxic,,,
C[C@H]1CC[C@H]2C(C)(C)[C@H](O)[C@H](O)C[C@]2(C)[C@@]12Cc1c(O)cc3c(c1O2)CNC3=O,Non-toxic,,,
C[C@H]1CC[C@H]2C(C)(C)[C@H](O)CC[C@]2(C)[C@@]12Cc1c(O)cc3c(c1O2)CN(CCO)C3=O,Non-toxic,Active,Active,
CC(=O)O[C@@H]1[C@H](OC(C)=O)C[C@@]2(C)[C@@H](CC[C@@H](C)[C@]23Cc2c(O)cc4c(c2O3)CNC4=O)C1(C)C,Non-toxic,,,
C[C@@H]1CC[C@H]2C(C)(C)[C@H](O)[C@H](O)C[C@]2(C)[C@@]12Cc1c(O)cc3c(c1O2)CN(CCO)C3=O,Non-toxic,,,
C[C@H]1CC[C@H]2C(C)(C)[C@H](O)CC[C@]2(C)[C@@]12Cc1c(O)cc3c(c1O2)CNC3=O,Non-toxic,,,
C[C@@H]1CC[C@H]2C(C)(C)[C@H](O)CC[C@]2(C)[C@@]12Cc1c(O)cc3c(c1O2)C(=O)N(CCO)C3,Non-toxic,,,
